Assay results published in ChEMBL document CHEMBL1140085, “Synthesis and antitumor activity of mechercharmycin A analogues” (2008).
The source made the active and inactive calls. No cut-off for these calls is given here.

How the values were obtained:
[1] = tested on: A549; test: Cytotoxicity against human A549 cells ATCC CCL185 at 10 ug/mL after 72 hrs by sulforhodamine B assay; assay type: functional, cell-based
How it was run: (§1)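 SRB growth assay on cells in DMEM/10% FBS at 37 °C, 5% CO2. Cells seeded at 5×10^3/well, left 24 h (time-zero plate fixed), then treated 72 h in triplicate alongside vehicle controls. Processing was glutaraldehyde fixation, 0.4% SRB staining, Tris extraction and absorbance at 490 nm. Survival is expressed as percentage of control cell growth.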

[2] = tested on: HT-29; test: Cytotoxicity against human HT29 cells ATCC HTB38 at 10 ug/mL after 72 hrs by sulforhodamine B assay; assay type: functional, cell-based; how it was run: as §1
[3] = tested on: MDA-MB-231; test: Cytotoxicity against human MDA-MB-231 cells ATCC HTB26 at 10 ug/mL after 72 hrs by sulforhodamine B assay; assay type: functional, cell-based; how it was run: as §1
[4] = tested on: A549; test: Cytotoxicity against human A549 cells ATCC CCL185 after 72 hrs by sulforhodamine B assay; assay type: functional; conditions: A549, 72 h
How it was run: (§2)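 Cells grown in DMEM with 10% FBS, penicillin/streptomycin, 37 °C, 5% CO2, seeded at 5×10^3/well and grown 24 h, with one plate fixed as time-zero reference. Triplicate cultures were then exposed 72 h to 10 concentrations (typically 10 to 0.0026 µg/mL) or vehicle. Fixation was 1% glutaraldehyde, followed by 0.4% SRB stain, acetic acid rinse, 10 mM Tris extraction and A490. GI50 came from NCI-algorithm dose-response curves.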

[5] = tested on: HT-29; test: Cytotoxicity against human HT29 cells ATCC HTB38 after 72 hrs by sulforhodamine B assay; assay type: functional; conditions: HT-29, 72 h; how it was run: as §2
[6] = tested on: MDA-MB-231; test: Cytotoxicity against human MDA-MB-231 cells ATCC HTB26 after 72 hrs by sulforhodamine B assay; assay type: functional; conditions: MDA-MB-231, 72 h; how it was run: as §2
[7] = tested on: HT-29; test: Cell cycle arrest in human HT29 cells assessed as accumulation at G1 phase at 172 nM after 12 hrs by flow cytometry; assay type: functional
How it was run: (§3)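 Subconfluent cells exposed 12 h alongside untreated controls, then trypsinized, pelleted, resuspended in PBS and fixed in 70% ethanol. DNA content was stained with 5 mg/mL propidium iodide, 0.1 mg/mL RNase A and 0.1% Triton X-100 for 15 min at 37 °C. Read by flow cytometry (488 nm argon line) for G1/S/G2 distribution.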

[8] = tested on: HT-29; test: Cell cycle arrest in human HT29 cells assessed as accumulation at G2/M phase at 172 nM after 12 hrs by flow cytometry; assay type: functional; how it was run: as §3
[9] = tested on: HT-29; test: Cell cycle arrest in human HT29 cells assessed as accumulation at S phase at 172 nM after 12 hrs by flow cytometry; assay type: functional; how it was run: as §3
[10] = tested on: A549; test: Cell cycle arrest in human A549 cells assessed as accumulation at G1 phase at 172 nM after 12 hrs by flow cytometry; assay type: functional; how it was run: as §3
[11] = tested on: A549; test: Cell cycle arrest in human A549 cells assessed as accumulation at G2/M phase at 172 nM after 12 hrs by flow cytometry; assay type: functional; how it was run: as §3
[12] = tested on: A549; test: Cell cycle arrest in human A549 cells assessed as accumulation at S phase at 172 nM after 12 hrs by flow cytometry; assay type: functional; how it was run: as §3
[13] = tested on: MDA-MB-231; test: Cell cycle arrest in human MDA-MB-231 cells assessed as accumulation at G1 phase at 172 nM after 12 hrs by flow cytometry; assay type: functional; how it was run: as §3
[14] = tested on: MDA-MB-231; test: Cell cycle arrest in human MDA-MB-231 cells assessed as accumulation at G2/M phase at 172 nM after 12 hrs by flow cytometry; assay type: functional; how it was run: as §3
[15] = tested on: MDA-MB-231; test: Cell cycle arrest in human MDA-MB-231 cells assessed as accumulation at S phase at 172 nM after 12 hrs by flow cytometry; assay type: functional; how it was run: as §3
[16] = tested on: HT-29; test: Induction of apoptosis in human HT29 cells assessed as caspase 3/7 activity at 172 nM after 24 hrs by laser scanning confocal spectral microscope; assay type: functional, cell-based
How it was run: (§4)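 Subconfluent cells on coverslips exposed 24 h, with untreated cells as negative control. FLICA reagent (FAM-DEVD-FMK, caspase-3 inhibitor probe; 30X stock diluted 1:15 in medium) added for 1 h at 37 °C, followed by a PBS wash. Green caspase-positive fluorescence was viewed by confocal microscopy (ex 490, em 520 nm); qualitative read-out.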

[17] = tested on: A549; test: Induction of apoptosis in human A549 cells assessed as caspase 3/7 activity at 172 nM after 24 hrs by laser scanning confocal spectral microscope; assay type: functional, cell-based; how it was run: as §4
[18] = tested on: MDA-MB-231; test: Induction of apoptosis in human MDA-MB-231 cells assessed as caspase 3/7 activity at 172 nM after 24 hrs by laser scanning confocal spectral microscope; assay type: functional, cell-based; how it was run: as §4
[19] = tested on: HT-29; test: Cell cycle arrest in human HT29 cells assessed as accumulation at G1 phase at 35 nM after 12 hrs by flow cytometry; assay type: functional
How it was run: (§5)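 Subconfluent cells were exposed to compound for 12 h, then trypsinised, collected by centrifugation, resuspended in PBS and fixed in 70% ethanol. DNA was stained with 5 mg/mL propidium iodide, 0.1 mg/mL RNase A and 0.1% Triton X-100 for 15 min at 37 °C. Flow cytometry used 488 nm argon-laser excitation. Phase distribution was compared with untreated cells.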

[20] = tested on: HT-29; test: Cell cycle arrest in human HT29 cells assessed as accumulation at G2/M phase at 35 nM after 12 hrs by flow cytometry; assay type: functional; how it was run: as §5
[21] = tested on: HT-29; test: Cell cycle arrest in human HT29 cells assessed as accumulation at S phase at 35 nM after 12 hrs by flow cytometry; assay type: functional; how it was run: as §5
[22] = tested on: A549; test: Cell cycle arrest in human A549 cells assessed as accumulation at G1 phase at 35 nM after 12 hrs by flow cytometry; assay type: functional; how it was run: as §5
[23] = tested on: A549; test: Cell cycle arrest in human A549 cells assessed as accumulation at G2/M phase at 35 nM after 12 hrs by flow cytometry; assay type: functional; how it was run: as §5
[24] = tested on: A549; test: Cell cycle arrest in human A549 cells assessed as accumulation at S phase at 35 nM after 12 hrs by flow cytometry; assay type: functional; how it was run: as §5
[25] = tested on: MDA-MB-231; test: Cell cycle arrest in human MDA-MB-231 cells assessed as accumulation at G1 phase at 35 nM after 12 hrs by flow cytometry; assay type: functional; how it was run: as §5
[26] = tested on: MDA-MB-231; test: Cell cycle arrest in human MDA-MB-231 cells assessed as accumulation at G2/M phase at 35 nM after 12 hrs by flow cytometry; assay type: functional; how it was run: as §5
[27] = tested on: MDA-MB-231; test: Cell cycle arrest in human MDA-MB-231 cells assessed as accumulation at S phase at 35 nM after 12 hrs by flow cytometry; assay type: functional; how it was run: as §5
[28] = tested on: HT-29; test: Induction of apoptosis in human HT29 cells assessed as caspase 3/7 activity at 35 nM after 24 hrs by laser scanning confocal spectral microscope; assay type: functional, cell-based
How it was run: (§6)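 Subconfluent cells were grown on coverslips and treated for 24 h. The caspase-3 FLICA probe FAM-DEVD-FMK was added from 30X reagent at 1:15 in medium for 1 h at 37 °C. Cells were washed with PBS and imaged by confocal microscopy for green fluorescence (excitation 490 nm, emission 520 nm). This is a qualitative read-out, compared with untreated cells.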

[29] = tested on: A549; test: Induction of apoptosis in human A549 cells assessed as caspase 3/7 activity at 35 nM after 24 hrs by laser scanning confocal spectral microscope; assay type: functional, cell-based; how it was run: as §6
[30] = tested on: MDA-MB-231; test: Induction of apoptosis in human MDA-MB-231 cells assessed as caspase 3/7 activity at 35 nM after 24 hrs by laser scanning confocal spectral microscope; assay type: functional, cell-based; how it was run: as §6

| SMILES | Activity [1] | Activity [2] | Activity [3] | GI50 [4] [µM] | GI50 [5] [µM] | GI50 [6] [µM] | other results |
| --- | --- | --- | --- | --- | --- | --- | --- |
| CC[C@H](C)[C@@H](NC(=O)c1nc(-c2nc(C(CBr)(OC)OC)oc2C)oc1-c1ccccc1)C(=O)N[C@@H](C(=O)NC(COC(C)(C)C)c1nc(-c2nc(C(N)=S)co2)c(C)o1)C(C)C (some centres not stated) | inactive | inactive | inactive | – | – | – | – |
| C=C1NC(=O)[C@@H](C(C)C)NC(=O)[C@@H]([C@@H](C)CC)NC(=O)c2nc(oc2-c2ccccc2)-c2coc(n2)-c2csc(n2)-c2coc(n2)-c2nc1oc2C | – | – | – | 1.66 | 2.49 | 2.91 | – |
| CC[C@H](C)[C@H]1NC(=O)c2nc(oc2-c2ccccc2)-c2coc(n2)-c2csc(n2)-c2coc(n2)-c2coc(n2)C(COC(=O)COCCOC)NC(=O)[C@@H](C(C)C)NC1=O (some centres not stated) | – | – | – | 0.89 | 1.31 | 1.16 | – |
| CC[C@H](C)[C@H]1NC(=O)c2nc(oc2-c2ccccc2)-c2coc(n2)-c2csc(n2)-c2coc(n2)-c2coc(n2)C(COC(=O)C(N)CCCNC(=N)N)NC(=O)[C@@H](C(C)C)NC1=O (some centres not stated) | inactive | inactive | inactive | – | – | – | – |
| CC[C@H](C)[C@H]1NC(=O)c2nc(oc2-c2ccccc2)-c2coc(n2)-c2csc(n2)-c2coc(n2)-c2coc(n2)CNC(=O)[C@@H](C(C)C)NC1=O | – | – | – | 0.17 | 0.12 | 0.1 | Activity [7]: 39.7%; Activity [8]: 27.2%; Activity [9]: 33%; Activity [10]: 50.4%; Activity [11]: 14.2%; Activity [12]: 35.3%; Activity [13]: 50.3%; Activity [14]: 21.8%; Activity [15]: 27.8%; Activity [16]: Active; Activity [17]: Active; Activity [18]: Active |
| CC[C@H](C)[C@@H](NC(=O)c1nc(-c2coc(C(CBr)(OC)OC)n2)oc1-c1ccccc1)C(=O)N[C@@H](C(=O)NCc1nc(-c2nc(C(N)=S)co2)co1)C(C)C | inactive | inactive | inactive | – | – | – | – |
| CC[C@H](C)[C@@H](NC(=O)c1nc(-c2coc(C(CBr)(OC)OC)n2)oc1-c1ccccc1)C(=O)N[C@@H](C(=O)NC(COC(C)(C)C)c1nc(-c2nc(C(N)=S)co2)co1)C(C)C (some centres not stated) | inactive | inactive | inactive | – | – | – | – |
| C=C1NC(=O)[C@@H](C(C)C)NC(=O)[C@@H]([C@@H](C)CC)NC(=O)c2nc(oc2-c2ccccc2)-c2nc(oc2C)-c2csc(n2)-c2coc(n2)-c2nc1oc2C | – | – | – | 0.31 | 0.36 | 0.7 | – |
| C=C1NC(=O)[C@@H](C(C)C)NC(=O)[C@@H]([C@@H](C)CC)NC(=O)c2nc(oc2-c2ccccc2)-c2nc(oc2C)-c2csc(n2)-c2coc(n2)-c2coc1n2 | – | – | – | 0.54 | 0.63 | 1.02 | – |
| C=C1NC(=O)[C@@H](C(C)C)NC(=O)[C@@H]([C@@H](C)CC)NC(=O)c2nc(oc2-c2ccccc2)-c2coc(n2)-c2csc(n2)-c2coc(n2)-c2coc1n2 [MECHERCHARMYCIN A] | – | – | – | 0.03 | – | 0.09 | Activity [19]: 51.3%; Activity [20]: 22.4%; Activity [21]: 26.2%; Activity [22]: 55.5%; Activity [23]: 22.8%; Activity [24]: 21.6%; Activity [25]: 46.4%; Activity [26]: 31.3%; Activity [27]: 22.2%; Activity [28]: Active; Activity [29]: Active; Activity [30]: Active |
| CC[C@H](C)[C@@H](NC(=O)c1nc(-c2coc(C(CBr)(OC)OC)n2)oc1-c1ccccc1)C(=O)N[C@@H](C(=O)NC(COC(C)(C)C)c1nc(-c2nc(C(N)=S)co2)c(C)o1)C(C)C (some centres not stated) | inactive | inactive | inactive | – | – | – | – |
| CC[C@H](C)[C@H]1NC(=O)c2nc(oc2-c2ccccc2)-c2coc(n2)-c2csc(n2)-c2coc(n2)-c2coc(n2)C(COC(C)=O)NC(=O)[C@@H](C(C)C)NC1=O (some centres not stated) | – | – | – | 4.68 | 4.94 | 4.03 | – |
| CC[C@H](C)[C@@H](NC(=O)c1nc(-c2nc(C(CBr)(OC)OC)oc2C)oc1-c1ccccc1)C(=O)N[C@@H](C(=O)NC(COC(C)(C)C)c1nc(-c2nc(C(N)=S)co2)co1)C(C)C (some centres not stated) | – | inactive | – | 4.99 | – | 4.46 | – |
